Each structure is given as a SMILES string.

The test system of one data set is Plasma. Put plainly: Anti-coagulating activity in factor 8-deficient human plasma assessed as increase in coagulation time at 10 uM by aPTT assay. It counts as functional. The method, boiled down:
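Clotting time measured on a coagulation analyzer using actin FS, 0.025 M CaCl2, FVIII-deficient human plasma and Owren's Veronal Buffer pH 7.35, run per the manufacturer's instructions. Peptide tested from zero (vehicle) up to 10 μM. Each point is the mean ± SD of triplicates.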

In the next data set the test system is Mus musculus. Kind of data set: Antidiabetic activity in STZ-induced diabetic C57BL/6J mouse model assessed as reduction in retinal vascular permeability at 100 ug administered 4 times via ivt measured at 8 weeks post diabetes onset relative to control. It counts as functional. Summed up: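 Diabetes was induced with STZ in male C57BL/6J mice. Peptide was given as repeated intravitreal injections (4 × 100 μg). Retinal permeability was read as FITC-BSA extravasation 8 weeks after diabetes onset and compared with vehicle-treated diabetic mice. The anti-VEGFR2 antibody DC101 (6.2 μg/eye, single dose) served as positive control.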

Data set [1] deals with Rattus norvegicus. Kind of data set: Antiinflammatory activity in ip dosed Sprague-Dawley rat carrageenan-induced paw edema model assessed as inhibition of edema pretreated for 15 mins followed by carrageenan challenge measured up to 6 hrs. Type of data set: functional, organism-based. The method, boiled down:
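Male Sprague-Dawley rats received peptide IP (30, 10 or 3 mg/kg), or indomethacin IP at 5 mg/kg, 15 min before subplantar carrageenan. Paw volume was followed over time against a vehicle group.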
A general note: In the carrageenan paw model, swelling and tenderness develop within hours.

For data set [2], the system named is Rattus norvegicus. Kind of data set: Toxicity in rat at 125 ug administered as systemic dose. The following applies: in vivo.
The test system of the next data set is Cynomolgus monkey. Put plainly: Toxicity in cynomolgus monkey at 1.25 ug administered as systemic dose. The arrangement: species or system Macaca fascicularis. Particulars: in vivo.
A further data set deals with Plasma kallikrein (Homo sapiens, UniProt P03952). Put plainly: Inhibition of human plasma kallikrein using fluorogenic H-Pro-Phe-Arg-AMC peptide as substrate preincubated for 15 mins followed by substrate addition measured by fluorescence-based assay. The following applies: read-out: Ki(app).
Chain of Plasma kallikrein (P03952 20-390 limits assumed): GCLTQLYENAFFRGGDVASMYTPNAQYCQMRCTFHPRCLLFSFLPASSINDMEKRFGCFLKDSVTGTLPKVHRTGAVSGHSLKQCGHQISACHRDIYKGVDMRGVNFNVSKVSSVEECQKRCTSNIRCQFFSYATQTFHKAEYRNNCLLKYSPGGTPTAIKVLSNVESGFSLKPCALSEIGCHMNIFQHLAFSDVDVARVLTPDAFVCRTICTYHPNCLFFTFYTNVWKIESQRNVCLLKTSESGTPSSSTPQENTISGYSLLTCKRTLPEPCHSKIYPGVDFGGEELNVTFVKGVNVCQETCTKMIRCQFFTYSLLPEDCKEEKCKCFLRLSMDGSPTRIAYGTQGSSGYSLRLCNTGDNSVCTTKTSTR
Chain of Plasma kallikrein (P03952 391-638 limits assumed): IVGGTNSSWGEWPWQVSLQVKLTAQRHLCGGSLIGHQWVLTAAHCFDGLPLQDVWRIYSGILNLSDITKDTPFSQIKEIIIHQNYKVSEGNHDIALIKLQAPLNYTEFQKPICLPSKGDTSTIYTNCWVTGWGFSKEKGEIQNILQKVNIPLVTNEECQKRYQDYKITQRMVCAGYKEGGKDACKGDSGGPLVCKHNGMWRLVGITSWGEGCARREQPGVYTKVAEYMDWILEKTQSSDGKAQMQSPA
A further data set has as its target (UniProt A0A8D1M4K5). Put plainly: Inhibition of pig plasma kallikrein using fluorogenic H-Pro-Phe-Arg-AMC peptide as substrate preincubated for 15 mins followed by substrate addition measured by fluorescence-based assay. Particulars: read-out: Ki(app). The arrangement: species or system Sus scrofa.

For `CC(=O)N[C@H]1CSCc2cc3cc(c2)CSC[C@H](C(=O)N[C@@H](C)C(=O)N(C)CC(=O)N(C)CC(=O)N(C)CC(=O)N[C@H](CCCNC(=N)N)C(=O)N[C@H](CCCNC(=N)N)C(=O)O)NC(=O)[C@H](CC(C)C)NC(=O)[C@@H]2CCCN2C(=O)[C@H](C)NC(=O)[C@H](CC(=O)O)NC(=O)[C@H](Cc2c[nH]c4ccccc24)NC(=O)[C@@H]2CCCN2C(=O)[C@H](CSC3)NC(=O)[C@H](Cc2c[nH]c3ccccc23)NC(=O)[C@@H]2CCCN2C(=O)[C@H](CC(N)=O)NC(=O)[C@H](Cc2c[nH]c3ccccc23)NC(=O)[C@H]([C@@H](C)O)NC(=O)[C@H](CC(N)=O)NC1=O`, the Activity with Plasma is under 5%. Moreover, in the data set on Mus musculus, the “inhibition (INH)” value was determined as 36%. Further, in the data set with Rattus norvegicus [1], the inhibition entry was “Dose-dependent effect”.
On to `CC(=O)N[C@H]1CSCc2cc3cc(c2)CSC[C@H](NC(=O)[C@H](CCCCNC(=N)N)NC(=O)[C@H](Cc2ccc(O)cc2)NC(=O)[C@@H]2CCN2C(=O)[C@H](Cc2ccccc2)NC(=O)[C@H](CO)NC1=O)C(=O)N[C@@H](C)CN[C@@H](Cc1cnc[nH]1)C(=O)N[C@@H](CCC(N)=O)C(=O)N[C@@H](CC(=O)O)C(=O)N[C@@H](CC(C)C)C(=O)N[C@H](C(=O)O)CSC3`, for which the Activity entry in the data set with Rattus norvegicus [2] and in the data set with Cynomolgus monkey was “Non-Toxic” throughout.
As to `CC[C@H](C)[C@@H]1NC(=O)[C@H](CC(=O)O)NC(=O)[C@@H]2CCCN2C(=O)[C@H](Cc2ccc(O)cc2)NC(=O)[C@H](Cc2ccc(O)cc2)NC(=O)[C@H](C(C)C)NC(=O)[C@@H]2CSCc3cc(cc(c3)CSC[C@@H](C(=O)N[C@@H](C)C(=O)N(C)CC(=O)N(C)CC(=O)N(C)CC(=O)N[C@H](CCCNC(=N)N)C(=O)N[C@H](CCCNC(=N)N)C(=O)O)NC1=O)CSC[C@H](NC(C)=O)C(=O)N[C@@H](CO)C(=O)N[C@@H](Cc1ccccc1)C(=O)N1CCC1C(=O)N[C@@H](Cc1ccc(O)cc1)C(=O)N[C@@H](CCCCNC(=N)N)C(=O)N2` (some centres not stated), the results for the Ki at Plasma kallikrein and on (UniProt A0A8D1M4K5) were 0.25 nM and 300 nM, respectively.

For the origin of these results see ChEMBL document CHEMBL4033799, “Stable and Long-Lasting, Novel Bicyclic Peptide Plasma Kallikrein Inhibitors for the Treatment of Diabetic Macular Edema” (J Med Chem, 2018).
